# Test results from paper PMC2818593 (Cancer prevention research (Philadelphia, Pa.), 2010).
# Several values for one entry are separate records, joined by “and”; a condition that tells them apart may be missing. Equal entries are not always repeated. Where two headings read alike, the source gives them in different places.
# How the values were obtained:
# [1] = Metabolism of ILG in the rat; assay type: in vivo; details: rat plasma after administration of ILG
# H4IIE cells = assay: GSH levels in H4IIE rat hepatoma cells; assay type: cell-based; details: 24 h
# Summary of the method: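 H4IIE rat hepatoma cells grown in MEM with 10% heat-inactivated FBS, non-essential amino acids and 1 mM pyruvate at 37 °C, 5% CO2. 3 × 10^6 cells exposed 24 h to 10–160 µM test compound (DMSO 0.5% final as control), then lysed in pH 7.0 phosphate/EDTA. Total GSH measured by enzymatic recycling on 1 µg protein (Bradford), expressed as fold over control. Two-sided tests, p < 0.05.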
# [2] = system: quinone reductase-1 (QR-1); assay: QR-1 activity in rat tissues after dietary ILG; assay type: in vivo
# [3] = system: DMBA-induced mammary tumors; details: preliminary study, 5.0 g/kg diet, cited from earlier work
# [4] = system: glutathione S-transferase (GST); assay: GST activity in rat tissues after dietary ILG; assay type: in vivo; details: 10.0 g/kg diet; liver, colon, mammary gland
# [5] = Quantification of ILG in rat plasma and tissues by LC-MS-MS; assay type: in vivo
# [6] = system: carcinogen-treated mouse mammary organ culture; details: at 10 µg/mL; cited from earlier work
# GSH = GSH level in rat tissues after dietary ILG; assay type: in vivo; details: 10.0 g/kg diet; liver, colon, mammary gland
# [7] = system: DMBA-induced mammary tumors; assay: DMBA-induced mammary carcinogenesis in rats; assay type: in vivo
# [8] = system: QR-1 activity in mouse Hepa 1c1c7 cells; details: cited from earlier work
structure (smiles),measurement,setting,value
"O=C(/C=C/c1ccc(O)cc1)c1ccc(O[C@@H]2O[C@H](C(=O)O)[C@@H](O)[C@H](O)[C@H]2O)cc1O [MG5, 4′-glucuronosylisoliquiritigenin]",relative abundance among the five glucuronides,[1],most abundant
"O=c1cc(-c2ccc(Br)cc2)oc2ccccc12 [4'-Bromoflavone, reference compound]",GSH levels,"H4IIE cells; H4IIE cells, 10 µM, positive control",significant increase in GSH levels
"O=C(/C=C/c1ccc(O)cc1)c1ccc(O)cc1O [ILG, 2′,4′,4-trihydroxychalcone]",dose giving significant increase of total GSH,H4IIE cells; rat hepatoma cells,≥ 80 µM
same,QR-1 activity,"[2]; colon, end of in vivo study",significantly elevated
same,QR-1 activity,[2]; liver or mammary gland tissues,no significant induction
same,incidence of mammary tumors,[3]; after 120 days,little effect on the incidence of mammary tumors
same,tumor latency,[3]; one week prior and one week after DMBA,increased tumor latency
same,adverse effects,[3],no adverse effects were detected
same,GST activity,[4],significantly elevated only in the liver
same,Concentration of ILG in liver tissue,[5]; 7.50 g/kg diet + DMBA,2.56 ± 0.96 µg/g tissue
same,Concentration of ILG in mammary tissue,[5]; 7.50 g/kg diet + DMBA,0.044 ± 0.014 µg/g tissue
same,Concentration of ILG in plasma,[5]; 7.50 g/kg diet + DMBA,57.81 ± 19.65 ng/mL and 57.8 ± 19.6 ng/mL
same,Concentration of ILG in liver tissue,[5]; 10.0 g/kg diet,3.25 ± 1.38 µg/g tissue
same,Concentration of ILG in mammary tissue,[5]; 10.0 g/kg diet,0.094 ± 0.043 µg/g tissue
same,Concentration of ILG in plasma,[5]; 10.0 g/kg diet,142.2 ± 35.9 ng/mL
same,Concentration of ILG in liver tissue,[5]; 10.0 g/kg diet + DMBA,4.71 ± 1.64 µg/g tissue
same,Concentration of ILG in mammary tissue,[5]; 10.0 g/kg diet + DMBA,0.084 ± 0.040 µg/g tissue
same,Concentration of ILG in plasma,[5]; 10.0 g/kg diet + DMBA,134.6 ± 47.2 ng/mL
same,inhibition in carcinogen-treated mouse mammary organ culture assay,[6],76%
same,GSH levels,GSH,significantly elevated only in the liver
same,tumor latency,[7]; 7.5 and 10 g/kg diet during the entire study,increased tumor latency
same,overall tumor incidence and multiplicity,"[7]; 7.5 and 10 g/kg diet, after 84 days",increased the overall tumor incidence and multiplicity
same,body weight,"[7]; between the different groups, 7.5 and 10 g/kg diet",no significant differences in body weight
same,"CD, induction of QR-1 activity",[8],2 µM
